Tests used:
RBL-2H3 [1] = assay: Antiinflammatory activity against calcium ionophore A23187-induced beta-hexosaminidase release from rat RBL2H3 cells at 10 uM after 30 mins; type: functional; details: RBL-2H3, 0.5 h
Procedure, shortened: (§1)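 RBL-2H3 cells plated at 1 × 10⁵ cells/cm² in 24-well plates and allowed to adhere ≥3 h. Medium replaced with fresh medium containing calcium ionophore A23187 plus compound (0.3–50 µM range; DMSO 0.5% solvent control). Incubation 30 min, 37 °C, 5% CO₂. Supernatant β-hexosaminidase measured with p-nitrophenyl N-acetyl-glucosaminide in citrate pH 4.5 for 1 h at 37 °C, stopped with NaOH, read at 405 nm. Values are % of total (Triton X-100 lysate), spontaneous release subtracted. Triplicate.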

Mus musculus = assay: Antiinflammatory activity against arachidonic acid-induced ear edema in Balb/C mouse at 300 ug/ear administered topically 1 hr before arachidonic acid challenge measured after 60 mins; type: functional
Procedure, shortened: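 Topical application in 100 µL acetone (compound 300 µg, indomethacin 300 µg positive control, vehicle alone) to mouse ear; oedema induced with arachidonic acid (4 mg). Ear width measured with a micrometer screw gauge before and 60 min after induction. Oedema expressed as percentage of normal by comparing left and right ear widths. n = 4–8 per group.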

RBL-2H3 [2] = assay: Antiinflammatory activity against calcium ionophore A23187-induced beta-hexosaminidase release from rat RBL2H3 cells after 30 mins; type: functional, cell-based; procedure, shortened: as §1
RBL-2H3 [3] = assay: Antiinflammatory activity against calcium ionophore A23187-induced beta-hexosaminidase release in rat RBL2H3 cells at 50 uM after 30 mins; type: functional; details: RBL-2H3, 0.5 h; procedure, shortened: as §1
Ileum [4] = assay: Muscle relaxant activity in potassium-depolarized guinea pig ileum assessed as inhibition of calcium-induced contraction at 10 uM; type: functional; details: Cavia porcellus
Procedure, shortened: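 Isolated guinea-pig ileum depolarised with potassium; sustained contraction induced by calcium (2.5 mM). Test compounds at 1 × 10⁻⁵ M, with nifedipine 1 × 10⁻⁸ M as reference. Result expressed as % inhibition of the calcium contracture. Mean ± SEM, n = 6–12.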

Ileum [5] = assay: Muscle relaxant activity in potassium-depolarized guinea pig ileum assessed as inhibition of calcium-induced contraction at 10 nM; type: functional; details: Cavia porcellus
Procedure, shortened: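 Isolated guinea-pig ileum, depolarised with potassium, in which calcium (2.5 mM) induced a sustained contraction. The agent was applied at 1 × 10^-8 M, and activity was expressed as percent inhibition of the calcium contracture. Values are given as mean with SEM, n = 6.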

O[C@H]1c2ccccc2C[C@]1(Cc1ccccc1)C1=Cc2ccccc2C1
inhibition at 10 µM (RBL-2H3 [1]): 45% | inhibition (INH) (Mus musculus): 45% | inhibition (RBL-2H3 [2]): Dose-dependent effect | inhibition at 50 µM (RBL-2H3 [3]): 96% | inhibition at 10 µM (Ileum [4]): 18.9%

COc1ccc2c(c1)c(CC(=O)O)c(C)n2C(=O)c1ccc(Cl)cc1 [INDOMETHACIN]
inhibition (INH) (Mus musculus): 50%

COC(=O)C1=C(C)NC(C)=C(C(=O)OC)C1c1ccccc1[N+](=O)[O-] [NIFEDIPINE]
inhibition at 0.01 µM (Ileum [5]): 48.1%

O[C@H]1c2ccccc2C[C@@]1(Cc1ccccc1)C1=Cc2ccccc2C1
inhibition at 10 µM (RBL-2H3 [1]): 40% | inhibition (INH) (Mus musculus): 59% | inhibition (RBL-2H3 [2]): Dose-dependent effect | inhibition at 50 µM (RBL-2H3 [3]): 75% | inhibition at 10 µM (Ileum [4]): 36.4%
